Usually inhibition stands for the drop in the measured response relative to a control, in per cent.

Active and inactive are the calls of the source.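 How the source made its calls: active means inhibition of 35% or more of the parasite aminopeptidase activity in malaria cell lysate; inactive means inhibition below 35%.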

Inhibition data for 13 compounds are collected here from PubChem BioAssay AID492976 (The Scripps Research Institute Molecular Screening Center, 2010).

Aminopeptidase N (Plasmodium falciparum (isolate 3D7)), sequence (O96935 whole entry, looked up): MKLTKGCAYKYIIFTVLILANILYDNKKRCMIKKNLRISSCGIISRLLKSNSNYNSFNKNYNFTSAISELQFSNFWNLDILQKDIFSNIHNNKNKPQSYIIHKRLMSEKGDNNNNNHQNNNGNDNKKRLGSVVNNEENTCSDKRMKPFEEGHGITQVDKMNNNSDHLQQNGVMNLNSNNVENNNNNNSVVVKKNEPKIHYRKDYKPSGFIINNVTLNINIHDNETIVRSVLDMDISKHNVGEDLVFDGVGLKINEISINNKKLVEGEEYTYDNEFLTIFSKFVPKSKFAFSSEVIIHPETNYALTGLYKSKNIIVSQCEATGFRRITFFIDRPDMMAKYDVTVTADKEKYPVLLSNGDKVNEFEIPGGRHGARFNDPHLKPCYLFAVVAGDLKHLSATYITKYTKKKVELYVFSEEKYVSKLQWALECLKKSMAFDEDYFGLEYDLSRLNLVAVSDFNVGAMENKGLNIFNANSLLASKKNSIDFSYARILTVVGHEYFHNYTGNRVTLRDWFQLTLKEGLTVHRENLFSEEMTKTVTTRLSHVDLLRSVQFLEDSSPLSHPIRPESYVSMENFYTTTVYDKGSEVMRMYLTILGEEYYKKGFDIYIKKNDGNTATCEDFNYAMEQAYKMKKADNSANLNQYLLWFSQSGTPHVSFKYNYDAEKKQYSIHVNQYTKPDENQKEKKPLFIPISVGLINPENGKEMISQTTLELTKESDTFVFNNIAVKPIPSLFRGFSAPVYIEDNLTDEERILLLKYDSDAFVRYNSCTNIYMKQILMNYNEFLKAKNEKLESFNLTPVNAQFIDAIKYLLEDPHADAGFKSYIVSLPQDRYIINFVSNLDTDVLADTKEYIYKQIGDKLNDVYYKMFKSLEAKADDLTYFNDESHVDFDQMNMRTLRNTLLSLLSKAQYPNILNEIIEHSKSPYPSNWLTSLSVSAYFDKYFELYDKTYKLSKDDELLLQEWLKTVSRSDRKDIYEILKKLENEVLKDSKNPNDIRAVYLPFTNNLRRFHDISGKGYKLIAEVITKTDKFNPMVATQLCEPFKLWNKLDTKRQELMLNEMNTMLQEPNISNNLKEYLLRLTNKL

For the assay, the target named is Aminopeptidase N (Plasmodium falciparum (isolate 3D7)) (UniProt O96935). The assay is described as follows: M1 aminopeptidase activity inhibition, P. falciparum lysate – cell lysate, fluorescence, malaria cell lysate, powder samples, late-stage follow-up (AID 492976). As to conditions: H-Arg-NHMec fluorogenic substrate, at 5 µM, hits give high values. An outline of the steps:
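Assay system: P. falciparum cell lysate; input: malaria lysate at 10 µg/mL final; buffer or medium: Tris-HCl, pH 7.5; dosing: 5 µM, one dose; incubation: 10 min preincubation, 30 min reading; technique: kinetic NHMec fluorescence, ex 370 nm, em 460 nm, 60-s intervals; measure: % inhibition vs control wells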
`O=C(Nn1c(C2CCC2)nc2ccccc2c1=O)c1cccs1`: the inhibition is 0% (inactive). In the case of `COc1ccc(C2CC(c3c(-c4ccccc4)c4cc(Cl)ccc4[nH]c3=O)=NN2C(=O)CCC(=O)O)cc1` (stereo not drawn) it was 0% (inactive); in that of `O=C(O)CCC(=O)N1N=C(c2c(-c3ccccc3)c3cc(Cl)ccc3[nH]c2=O)CC1c1cccs1` (stereo not drawn), 3% (inactive); in that of `O=C(O)CCC(=O)N1N=C(c2c(-c3ccccc3)c3cc(Cl)ccc3[nH]c2=O)CC1c1ccco1` (stereo not drawn), 2% (inactive). Consider `O=C(NCCC1=CCCCC1)C1CCN(S(=O)(=O)c2ccc(Br)s2)CC1`, for which the inhibition was 13% (inactive).

Regarding `CC(=O)N1N=C(c2c(O)n(C)c(=O)n(C)c2=O)CC1c1ccccc1` (stereo not drawn), the inhibition was 0% (inactive).

Take `O=C1N=c2ccccc2=C1c1sc(=S)n(NC(=O)c2cccc(O)c2)c1O`: the inhibition is 17% (inactive).

Regarding `O=C1N=c2ccccc2=C1c1sc(=S)n(NC(=O)c2ccccc2)c1O`, the inhibition was 0% (inactive). In the case of `O=C(NCc1cccc(F)c1)C1CCN(S(=O)(=O)Cc2ccccc2)CC1` it was 35%. In the case of `COc1ccccc1-c1nc2ccccc2c(=O)n1NC(=O)c1cccs1` it was 0% (inactive); in that of `COc1ccc(OC)c(/C=C2\SC(=S)N(C(C(=O)O)c3ccccc3)C2=O)c1` (stereo not drawn), 0% (inactive); in that of `O=C(NCc1ccco1)C1CCCN(S(=O)(=O)c2cccc3nonc23)C1` (stereo not drawn), 0% (inactive). Take `O=C1/C(=C/c2cccs2)SC(=S)N1NS(=O)(=O)c1ccccc1`: the inhibition was 0% (inactive).
